# From ChEMBL document CHEMBL1671711, “Serum and cerebrospinal fluid levels of colistin in pediatric patients” (Antimicrob Agents Chemother, 2010)
# Columns and labels:
# Format in all cases: ADME, organism-based
# [1] = Ratio of drug level in cerebrospinal fluid to Serum of pediatric patient with gram-negative bacterial infection at 10.4 mg/kg/day, iv administered every 8 hrs for 46 days by LS/MS/MS analysis; parameters: route intravenous; conditions: human, csf
# In short: (§1)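 Percentages are the ratio of mean CSF concentration to mean serum concentration from paired samples. Blood was drawn immediately before and 30 min after the 20-min IV CMS infusion (every 8 h); CSF came from EVD systems concurrently. Both were measured by LC-MS-MS, for colistin directly and for CMS after acid hydrolysis. Pairs were repeated on two days.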
# [2] = system: Serum; assay: Drug level in pediatric patient serum with gram-negative bacterial infection at 18 mg/kg/day, iv administered every 8 hrs for 42 days measured after 30 mins by LS/MS/MS analysis; parameters: route intravenous; conditions: human, in vivo, 0.5 h
# In short: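 Serum was taken 30 min after the end of the 20-min IV CMS infusion (every 8 h) and stored at −80°C. It underwent acid hydrolysis with 1 M H2SO4 for 15–20 min, neutralisation with 1 M NaOH, and precipitation with acetonitrile containing 0.1% TFA. LC-MS-MS colistin before hydrolysis was subtracted from colistin after hydrolysis to give CMS. Values are means of two days.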
# [3] = Drug level in pediatric patient cerebrospinal fluid with gram-negative bacterial infection at 16 mg/kg/day, iv administered every 8 hrs for 51 days measured after 30 mins by LS/MS/MS analysis; parameters: route intravenous; conditions: human, in vivo, 0.5 h
# In short: (§2)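 CMS was given by 20-min IV infusion in saline every 8 h, and CSF was taken from EVD systems after the end of infusion. The CSF–serum 1:1 mix was treated with 1 M H2SO4 for 15–20 min, then 1 M NaOH, then acetonitrile with 0.1% TFA. CMS was calculated as colistin after hydrolysis minus colistin before hydrolysis, by LC-MS-MS, with CMS controls of 0.25–18.5 μg/ml. Values are means of two days; course 1 was sampled once.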
# [4] = system: Serum; assay: Drug level in pediatric patient serum with gram-negative bacterial infection assessed as Colistin level at 4.8 mg/kg/day, iv administered every 8 hrs for 7 days measured after 30 mins by LS/MS/MS analysis; parameters: route intravenous; conditions: human, in vivo, 0.5 h
# In short: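 Blood was drawn 30 min after the end of the 20-min IV CMS infusion, given every 8 h. Serum was separated by centrifugation, stored at −80°C, and assayed by LC-MS-MS for colistin A plus B (interday CV <4.4%, accuracy within ±1.9%). Values are means of two sampling days; course 1 was sampled once.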
# [5] = Ratio of drug level in cerebrospinal fluid to Serum of pediatric patient with gram-negative bacterial infection before initiation of 10.4 mg/kg/day, iv administered every 8 hrs for 46 days by LS/MS/MS analysis; parameters: route intravenous; conditions: human, csf; in short: as §1
# [6] = Ratio of drug level in cerebrospinal fluid to Serum of pediatric patient with gram-negative bacterial infection at 4.8 mg/kg/day, iv administered every 8 hrs for 7 days by LS/MS/MS analysis; parameters: route intravenous; conditions: human, csf; in short: as §1
# [7] = Drug level in pediatric patient cerebrospinal fluid with gram-negative bacterial infection assessed as Colistin level at 10.4 mg/kg/day, iv administered every 8 hrs for 46 days measured after 30 mins by LS/MS/MS analysis; parameters: route intravenous; conditions: human, in vivo, 0.5 h
# In short: (§3)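 Children (1 month to 14 years) received CMS in 30 to 50 ml normal saline by 20-min IV infusion every 8 h. CSF was taken from EVD systems alongside blood, after the end of infusion, and stored at −80°C. It was diluted 1:1 with serum, protein-precipitated, and analysed by LC-MS-MS for colistin A plus B against standards in pH 7.4 phosphate-buffered artificial-CSF Ringer with serum. Values are means of two days; course 1 was sampled once.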
# [8] = system: Serum; assay: Drug level in pediatric patient serum with gram-negative bacterial infection before initiation of 4.8 mg/kg/day, iv administered every 8 hrs for 7 days by LS/MS/MS analysis; parameters: route intravenous; conditions: human, in vivo
# In short: (§4)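 Trough sampling: blood was drawn immediately before the 20-min IV CMS infusion (every 8 h), and CSF was taken from EVD systems within 1 h before infusion. Samples were stored at −80°C and analysed by LC-MS-MS for colistin, and for CMS via acid hydrolysis with subtraction. CSF was diluted 1:1 with serum. Values are means of two days.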
# [9] = Ratio of drug level in cerebrospinal fluid to Serum of pediatric patient with gram-negative bacterial infection at 16 mg/kg/day, iv administered every 8 hrs for 93 days by LS/MS/MS analysis; parameters: route intravenous; conditions: human, csf; in short: as §1
# [10] = Ratio of drug level in cerebrospinal fluid to Serum of pediatric patient with gram-negative bacterial infection before initiation of 16 mg/kg/day, iv administered every 8 hrs for 93 days by LS/MS/MS analysis; parameters: route intravenous; conditions: human, csf; in short: as §1
# [11] = system: Serum; assay: Drug level in pediatric patient serum with gram-negative bacterial infection before initiation of 18 mg/kg/day, iv administered every 8 hrs for 42 days by LS/MS/MS analysis; parameters: route intravenous; conditions: human, in vivo; in short: as §4
# [12] = Drug level in pediatric patient cerebrospinal fluid with gram-negative bacterial infection assessed as Colistin level at 18 mg/kg/day, iv administered every 8 hrs for 42 days measured after 30 mins by LS/MS/MS analysis; parameters: route intravenous; conditions: human, in vivo, 0.5 h; in short: as §3
# [13] = Ratio of drug level in cerebrospinal fluid to Serum of pediatric patient with gram-negative bacterial infection assessed as Colistin level at16 mg/kg/day, iv administered every 8 hrs for 93 days by LS/MS/MS analysis; conditions: human, csf; in short: as §1
# [14] = Ratio of drug level in cerebrospinal fluid to Serum of pediatric patient with gram-negative bacterial infection at 18 mg/kg/day, iv administered every 8 hrs for 42 days by LS/MS/MS analysis; parameters: route intravenous; conditions: human, csf; in short: as §1
# [15] = Ratio of drug level in cerebrospinal fluid to Serum of pediatric patient with gram-negative bacterial infection assessed as Colistin level at 16 mg/kg/day, iv administered every 8 hrs for 51 days by LS/MS/MS analysis; parameters: route intravenous; conditions: human, csf; in short: as §1
# [16] = system: Serum; assay: Drug level in pediatric patient serum with gram-negative bacterial infection before initiation of 16 mg/kg/day, iv administered every 8 hrs for 51 days by LS/MS/MS analysis; parameters: route intravenous; conditions: human, in vivo; in short: as §4
# [17] = Ratio of drug level in cerebrospinal fluid to Serum of pediatric patient with gram-negative bacterial infection assessed as Colistin level at 10.4 mg/kg/day, iv administered every 8 hrs for 46 days by LS/MS/MS analysis; parameters: route intravenous; conditions: human, csf; in short: as §1
# [18] = system: Serum; assay: Drug level in pediatric patient serum with gram-negative bacterial infection before initiation of 10.4 mg/kg/day, iv administered every 8 hrs for 46 days by LS/MS/MS analysis; parameters: route intravenous; conditions: human, in vivo; in short: as §4
# [19] = Drug level in pediatric patient cerebrospinal fluid with gram-negative bacterial infection at 4.8 mg/kg/day, iv administered every 8 hrs for 7 days measured after 30 mins by LS/MS/MS analysis; parameters: route intravenous; conditions: human, in vivo, 0.5 h; in short: as §2
# [20] = Drug level in pediatric patient cerebrospinal fluid with gram-negative bacterial infection at 16 mg/kg/day, iv administered every 8 hrs for 93 days measured after 30 mins by LS/MS/MS analysis; parameters: route intravenous; conditions: human, in vivo, 0.5 h; in short: as §2
# [21] = Ratio of drug level in cerebrospinal fluid to Serum of pediatric patient with gram-negative bacterial infection at 16 mg/kg/day, iv administered every 8 hrs for 51 days by LS/MS/MS analysis; parameters: route intravenous; conditions: human, csf; in short: as §1
# [22] = Ratio of drug level in cerebrospinal fluid to Serum of pediatric patient with gram-negative bacterial infection before initiation of 16 mg/kg/day, iv administered every 8 hrs for 51 days by LS/MS/MS analysis; parameters: route intravenous; conditions: human, csf; in short: as §1
# [23] = Ratio of drug level in cerebrospinal fluid to Serum of pediatric patient with gram-negative bacterial infection before initiation of 18 mg/kg/day, iv administered every 8 hrs for 42 days by LS/MS/MS analysis; parameters: route intravenous; conditions: human, csf; in short: as §1
sequence,measurement,setting,value
COLISTIN,Ratio,[1],0.2%
same,Drug uptake,[2],7.98 µg/mL
same,Drug uptake,[3],0.09 µg/mL
same,Drug uptake,[4],0.29 µg/mL
same,Ratio,[5],3.1%
same,Ratio,[6],2%
same,Drug uptake,[7],0.05 µg/mL
same,Drug uptake,[8],0.28 µg/mL
same,Ratio,[9],3.1%
same,Ratio,[10],50.9%
same,Drug uptake,[11],6.11 µg/mL
same,Drug uptake,[12],0.07 µg/mL
same,Ratio,[13],34.8%
same,Ratio,[14],0.4%
same,Ratio,[15],7.2%
same,Drug uptake,[16],0.93 µg/mL
same,Ratio,[17],3.4%
same,Drug uptake,[18],0.84 µg/mL
same,Drug uptake,[19],0.06 µg/mL
same,Drug uptake,[20],0.26 µg/mL
same,Ratio,[21],0.9%
same,Ratio,[22],9.9%
same,Ratio,[23],0.6%
